These results are taken from PMC3375352 (Journal of Medicinal Chemistry, 2012).

The conditions of series [1]: cited from earlier work.
The test system of series [2] is U2OS (human osteosarcoma). Briefly: MTT cytotoxicity assay, U2OS. In kind it is cell-based. As to conditions: read-out: IC50 U2OS, 72 h continuous treatment. The method, boiled down: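 Cells were grown as adherent monolayers in DMEM with 10% FBS and 1% penicillin/streptomycin at 37 °C, humidified 5% CO₂. 2000 cells/well were seeded and left for 24 h. Medium was replaced with test compound dilutions from 1–3 mM aqueous stocks for 72 h. MTT (0.8 mg/mL in DMEM) was added for 4 h, and formazan was dissolved in DMSO with 10% pH 10.5 glycine buffer. A555 was normalised to Pt-free controls and IC50 interpolated from % viability curves. Values are means of ≥3 independent experiments, each with six replicates per concentration; errors are standard deviations.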

For the next series, the system named is HeLa cells. Briefly: cellular platinum uptake by GFAAS. In kind it is cell-based, human. As to conditions: 10 µM, 4 h exposure. The method in brief: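 HeLa cells were seeded at 3×10⁵ cells/well, grown 48 h, then exposed to test compound (10 µM final) for 4 h. Cell-free medium wells served as blanks for nonspecific Pt adsorption, and parallel wells were trypsinised and counted with trypan blue. Wells were washed twice with pH 7.4 PBS and digested in hot (≈90 °C) concentrated nitric acid for 2 h. Pt was measured by GFAAS, blank-subtracted and normalised per cell; errors were derived by error propagation.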

Series [3] deals with nuclear DNA of HeLa cells. Briefly: intracellular DNA platination by GFAAS. In kind it is cell-based, human. Particulars: 100 µM for 4 h, then 16 h in platinum-free medium. The method in brief: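 Five million HeLa cells were seeded, treated next day, and floating plus attached cells were pooled (trypsin), pelleted at 4 °C and washed with ice-cold PBS. Cells were lysed in DNAzol with 100 µg/mL RNase A. DNA was ethanol-precipitated, redissolved in 8 mM NaOH and quantified by UV-visible spectroscopy, and Pt was measured by GFAAS (pmol Pt/µg DNA). Values are means ± SD of ≥3 experiments.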

Consider `N.N.O=C([O-])C1(C(=O)[O-])CCC1.[Pt+2]` [carboplatin], for which the stability in water entry in series [1] was “stable for up 60 d”.
In the case of `N.N.[Cl][Pt][Cl]` [cisplatin, cis-diamminedichloroplatinum(II)], the IC50 in series [2] was 5 ± 2 µM. Further, the “HeLa Cellular Uptake” value in the series on HeLa cells came to 14 ± 2 ng Pt/10^6 cells. The same molecule came in with a Pt/DNA in series [3] of 1.58 ± 0.97 pmol/µg.
